ChEMBL document CHEMBL2021899, “Anti-AIDS agents 89. Identification of DCX derivatives as anti-HIV and chemosensitizing dual function agents to overcome P-gp-mediated drug resistance for AIDS therapy” (Bioorg Med Chem Lett, 2012)

What was measured:
[1] = tested on: Human immunodeficiency virus; experiment: Antiviral activity against HIV/NL4-3 infected in human TZM-bl cells assessed as inhibition of viral replication after 48 hrs by luciferase reporter gene assay; type: functional, organism-based; details: Human immunodeficiency virus 1, NL4-3, TZM-bl
[2] = Cytotoxicity against human TZM-bl cells after 48 hrs by CytoTox-GloTM assay; type: cell-based
KB [3] = experiment: Reversal of p-glycoprotein-mediated multidrug resistance in human vincristine-resistance KB cells assessed as potentiation of vincristine-induced cytotoxicity at 4 uM after 48 hrs by SRB assay; type: cell-based
How it was run: (§1)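 Vincristine-resistant, P-gp over-expressing KB-vin cells were exposed to vincristine alone or with co-treatment by the test agent, with verapamil as positive control. Vincristine GI50 was read by SRB assay. Fold value = GI50 (vincristine alone) / GI50 (vincristine + test agent). At least three independent experiments.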

[4] = molecular target: ATP-dependent translocase ABCB1 (Homo sapiens, UniProt P08183); experiment: Inhibition of p-glycoprotein-mediated doxorubicin efflux in human KB cells assessed as doxorubicin accumulation preincubated for 1 hr prior doxorubicin addition measured after 3 hrs by fluorometric assay; type: cell-based
How it was run: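 KB-vin cells were seeded at 5 × 10³ per well and grown 72 h at 37 °C in 5% CO2, then washed. They were pretreated with sample or vehicle for 1 h, then doxorubicin was added to 10 final and incubated 3 h. Cells were washed in ice-cold PBS and lysed in 1% SDS/PBS; fluorescence was read at Ex 488/Em 580 nm. Value = fluorescence with compound / without, after control subtraction. Verapamil served as positive control.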

KB [5] = experiment: Reversal of p-glycoprotein-mediated multidrug resistance in human vincristine-resistance KB cells assessed as potentiation of vincristine-induced cytotoxicity at 4 uM after 48 hrs by SRB assay relative to verapamil; type: cell-based; how it was run: as §1
KB [6] = experiment: Cytotoxicity against human KB cells at 4 uM after 48 hrs by SRB assay; type: functional
KB [7] = experiment: Ratio of GI50 for human vincristine-resistance KB cells to GI50 for wild type human KB cells; type: functional

ATP-dependent translocase ABCB1, sequence (P08183 whole entry): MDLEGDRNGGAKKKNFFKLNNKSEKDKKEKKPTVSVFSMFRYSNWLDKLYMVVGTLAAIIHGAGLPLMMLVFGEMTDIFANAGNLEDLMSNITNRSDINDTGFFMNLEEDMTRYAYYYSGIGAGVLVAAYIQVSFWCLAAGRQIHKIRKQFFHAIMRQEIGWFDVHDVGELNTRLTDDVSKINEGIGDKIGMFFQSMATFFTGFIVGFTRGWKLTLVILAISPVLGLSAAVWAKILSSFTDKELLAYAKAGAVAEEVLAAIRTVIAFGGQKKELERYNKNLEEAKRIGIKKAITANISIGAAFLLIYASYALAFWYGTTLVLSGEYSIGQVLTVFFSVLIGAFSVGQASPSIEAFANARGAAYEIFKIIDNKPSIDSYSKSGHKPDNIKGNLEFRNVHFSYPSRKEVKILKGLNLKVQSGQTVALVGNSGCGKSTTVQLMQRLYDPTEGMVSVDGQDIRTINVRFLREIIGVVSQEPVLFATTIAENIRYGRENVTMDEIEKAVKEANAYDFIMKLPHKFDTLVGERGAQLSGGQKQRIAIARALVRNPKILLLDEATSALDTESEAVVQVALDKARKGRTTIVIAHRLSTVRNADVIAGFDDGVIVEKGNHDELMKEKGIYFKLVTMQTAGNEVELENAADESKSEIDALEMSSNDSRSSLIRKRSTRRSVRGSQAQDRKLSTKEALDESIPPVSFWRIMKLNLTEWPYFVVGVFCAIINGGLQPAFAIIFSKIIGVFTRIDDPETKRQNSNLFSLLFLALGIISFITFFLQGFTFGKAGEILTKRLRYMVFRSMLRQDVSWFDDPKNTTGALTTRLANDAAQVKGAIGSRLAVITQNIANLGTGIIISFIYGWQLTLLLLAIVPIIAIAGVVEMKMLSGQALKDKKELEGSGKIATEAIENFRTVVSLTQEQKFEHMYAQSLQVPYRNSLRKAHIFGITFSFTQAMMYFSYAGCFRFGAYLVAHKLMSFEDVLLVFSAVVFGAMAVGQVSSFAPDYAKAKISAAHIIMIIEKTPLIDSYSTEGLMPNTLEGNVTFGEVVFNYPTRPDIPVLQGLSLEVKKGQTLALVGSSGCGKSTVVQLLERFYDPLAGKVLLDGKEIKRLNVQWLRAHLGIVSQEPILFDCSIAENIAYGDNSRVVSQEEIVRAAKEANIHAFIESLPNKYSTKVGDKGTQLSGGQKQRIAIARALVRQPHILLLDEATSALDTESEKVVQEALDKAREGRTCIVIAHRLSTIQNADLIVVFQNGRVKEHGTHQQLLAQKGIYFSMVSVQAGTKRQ

| SMILES | EC50 [1] | IC50 [2] | fold change (FC) (KB [3]) | inhibition (INH) [4] | fold change (FC) (KB [5]) | GI50 (KB [6]) | RatioGI50 (KB [7]) |
| --- | --- | --- | --- | --- | --- | --- | --- |
| Cc1cc(=O)c2c(C)cc3c(c2o1)[C@@H](OC(=O)[C@@]12CCC(C)(C(=O)O1)C2(C)C)[C@@H](OC(=O)[C@@]12CCC(C)(C(=O)O1)C2(C)C)C(C)(C)O3 | 36 nM | > 10000 nM | 910 | Active | 20 | – | – |
| COc1cc2c(c3oc4ccccc4c(=O)c13)[C@@H](OC(=O)[C@@]13CCC(C)(C(=O)O1)C3(C)C)[C@@H](OC(=O)[C@@]13CCC(C)(C(=O)O1)C3(C)C)C(C)(C)O2 | 63 nM | > 10000 nM | 776 | Active | – | – | – |
| COc1cc2c(c3oc4ccc(C)cc4c(=O)c13)[C@@H](OC(=O)[C@@]13CCC(C)(C(=O)O1)C3(C)C)[C@@H](OC(=O)[C@@]13CCC(C)(C(=O)O1)C3(C)C)C(C)(C)O2 | 65 nM | > 10000 nM | 388 | – | – | – | – |
| COc1ccc2oc3c4c(cc(OC)c3c(=O)c2c1)OC(C)(C)[C@H](OC(=O)[C@@]12CCC(C)(C(=O)O1)C2(C)C)[C@@H]4OC(=O)[C@@]12CCC(C)(C(=O)O1)C2(C)C | 121 nM | > 10000 nM | 343 | – | – | – | – |
| COc1c(Br)c2c(c3oc4ccccc4c(=O)c13)[C@@H](OC(=O)[C@@]13CCC(C)(C(=O)O1)C3(C)C)[C@@H](OC(=O)[C@@]13CCC(C)(C(=O)O1)C3(C)C)C(C)(C)O2 | – | > 10000 nM | 1650 | – | 20 | – | – |
| COc1cc2c(c3oc4cccc(C)c4c(=O)c13)[C@@H](OC(=O)[C@@]13CCC(C)(C(=O)O1)C3(C)C)[C@@H](OC(=O)[C@@]13CCC(C)(C(=O)O1)C3(C)C)C(C)(C)O2 | 150 nM | > 10000 nM | 1390 | – | 20 | – | – |
| COc1cc2c(c3oc4c(F)cccc4c(=O)c13)[C@@H](OC(=O)[C@@]13CCC(C)(C(=O)O1)C3(C)C)[C@@H](OC(=O)[C@@]13CCC(C)(C(=O)O1)C3(C)C)C(C)(C)O2 | 230 nM | > 10000 nM | 880 | – | – | – | – |
| CCc1cc(=O)c2ccc3c(c2o1)[C@@H](OC(=O)[C@@]12CCC(C)(C(=O)O1)C2(C)C)[C@@H](OC(=O)[C@@]12CCC(C)(C(=O)O1)C2(C)C)C(C)(C)O3 | 70 nM | > 10000 nM | 132 | – | – | – | – |
| COc1cc2c(c3oc4ccc(F)cc4c(=O)c13)[C@@H](OC(=O)[C@@]13CCC(C)(C(=O)O1)C3(C)C)[C@@H](OC(=O)[C@@]13CCC(C)(C(=O)O1)C3(C)C)C(C)(C)O2 | 100 nM | > 10000 nM | 1150 | – | 20 | – | – |
| CC1(C)Oc2ccc3c(=O)c4ccccc4oc3c2[C@@H](OC(=O)[C@@]23CCC(C)(C(=O)O2)C3(C)C)[C@H]1OC(=O)[C@@]12CCC(C)(C(=O)O1)C2(C)C | 308 nM | > 10000 nM | 1260 | – | 20 | – | – |
| Cc1cc(=O)c2ccc3c(c2o1)[C@@H](OC(=O)[C@@]12CCC(C)(C(=O)O1)C2(C)C)[C@@H](OC(=O)[C@@]12CCC(C)(C(=O)O1)C2(C)C)C(C)(C)O3 | 100 nM | > 10000 nM | 88 | – | – | – | – |
| COc1cccc2c(=O)c3c(OC)cc4c(c3oc12)[C@@H](OC(=O)[C@@]12CCC(C)(C(=O)O1)C2(C)C)[C@@H](OC(=O)[C@@]12CCC(C)(C(=O)O1)C2(C)C)C(C)(C)O4 | – | > 10000 nM | 1020 | – | 20 | – | – |
| COc1cc2c(c3oc4cc(Br)ccc4c(=O)c13)[C@@H](OC(=O)[C@@]13CCC(C)(C(=O)O1)C3(C)C)[C@@H](OC(=O)[C@@]13CCC(C)(C(=O)O1)C3(C)C)C(C)(C)O2 | – | > 10000 nM | 264 | – | – | – | – |
| CC1(C)Oc2cc(O)c3c(=O)c4ccccc4oc3c2[C@@H](OC(=O)[C@@]23CCC(C)(C(=O)O2)C3(C)C)[C@H]1OC(=O)[C@@]12CCC(C)(C(=O)O1)C2(C)C | – | > 10000 nM | < 24 | – | – | – | – |
| COc1cc2c(c3oc4c(C)cccc4c(=O)c13)[C@@H](OC(=O)[C@@]13CCC(C)(C(=O)O1)C3(C)C)[C@@H](OC(=O)[C@@]13CCC(C)(C(=O)O1)C3(C)C)C(C)(C)O2 | 1520 nM | > 10000 nM | 1100 | – | 20 | – | – |
| CCc1cc(=O)c2c(C)cc3c(c2o1)[C@@H](OC(=O)[C@@]12CCC(C)(C(=O)O1)C2(C)C)[C@@H](OC(=O)[C@@]12CCC(C)(C(=O)O1)C2(C)C)C(C)(C)O3 | 100 nM | > 10000 nM | 677 | Active | – | – | – |
| COc1ccc(CCN(C)CCCC(C#N)(c2ccc(OC)c(OC)c2)C(C)C)cc1OC (stereo unspecified) | – | – | 60 | – | – | – | – |
| COc1cc(C)c2c(=O)c3c(OC)cc4c(c3oc2c1)[C@@H](OC(=O)[C@@]12CCC(C)(C(=O)O1)C2(C)C)[C@@H](OC(=O)[C@@]12CCC(C)(C(=O)O1)C2(C)C)C(C)(C)O4 | 140 nM | > 10000 nM | 518 | – | – | – | – |
| CC[C@]1(O)C[C@H]2CN(CCc3c([nH]c4ccccc34)[C@@](C(=O)OC)(c3cc4c(cc3OC)N(C=O)[C@H]3[C@@](O)(C(=O)OC)[C@H](OC(C)=O)[C@]5(CC)C=CCN6CC[C@]43[C@@H]65)C2)C1 [VINCRISTINE] | – | – | – | – | – | 2 nM | 1320 |
| COc1ccc2c(=O)c3c(OC)cc4c(c3oc2c1)[C@@H](OC(=O)[C@@]12CCC(C)(C(=O)O1)C2(C)C)[C@@H](OC(=O)[C@@]12CCC(C)(C(=O)O1)C2(C)C)C(C)(C)O4 | 362 nM | > 10000 nM | 98 | – | – | – | – |
| COc1cc2c(c3oc4cc(C)ccc4c(=O)c13)[C@@H](OC(=O)[C@@]13CCC(C)(C(=O)O1)C3(C)C)[C@@H](OC(=O)[C@@]13CCC(C)(C(=O)O1)C3(C)C)C(C)(C)O2 | 95 nM | > 10000 nM | 352 | – | – | – | – |
